# What was measured:
# [1] = target: T1, Cannabinoid receptor 2 (Homo sapiens, UniProt P34972); experiment: Agonist activity at human recombinant CB2 receptor expressed in Sf9 cells by GTP-europium binding assay
# How it was run: (§1)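 Membranes were from Sf9 insect cells cotransfected with CB1 or CB2 plus Gαi3 (Bmax 1.7 pmol/mL). Compound (0.01 nM–10 µM, 1% DMSO final) was added to buffer with Hepes, BSA, 10 mM MgCl2, 150 mM NaCl, 5 µM GDP, 10 nM GTP-europium, saponin and membranes (CB1 4.5 µg/well, CB2 14 µg/well). 100% efficacy was set by 3 µM reference agonist.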
# [2] = target: T1, Cannabinoid receptor 2; experiment: Agonist activity at human recombinant CB2 receptor expressed in Sf9 cells by GTP-europium binding assay relative to CP-55940
# How it was run: as §1, with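 “µg/well). Incubation was 45 min at room temperature, then filtration and washing, with fluorescence read at 615 nm.” for “µg/well).”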
# [3] = target: T2, Cannabinoid receptor 2 (Rattus norvegicus, UniProt Q9QZN9); experiment: Agonist activity at rat recombinant CB2 receptor expressed in CHO-K1 cells assessed as inhibition of forskolin-stimulated intracellular cAMP level; type: functional, cell-based
# T2 sequence (Q9QZN9 whole entry): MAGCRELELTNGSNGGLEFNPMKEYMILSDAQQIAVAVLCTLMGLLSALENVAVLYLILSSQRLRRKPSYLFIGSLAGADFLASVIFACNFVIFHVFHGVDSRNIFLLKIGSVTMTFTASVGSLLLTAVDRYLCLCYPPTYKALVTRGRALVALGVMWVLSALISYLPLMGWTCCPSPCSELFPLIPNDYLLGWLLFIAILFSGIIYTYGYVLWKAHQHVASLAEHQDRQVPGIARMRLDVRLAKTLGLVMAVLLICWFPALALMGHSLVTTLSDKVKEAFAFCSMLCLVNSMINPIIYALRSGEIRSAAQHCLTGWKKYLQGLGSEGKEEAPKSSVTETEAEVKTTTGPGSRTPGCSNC
# How it was run: (§2)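 CHO-K1 cells stably expressing human or rat CB1 or CB2 were used. Compounds were diluted from DMSO into HBSS/HEPES/BSA buffer containing 60 µM forskolin, then combined with 5000 cells/well plus Alexa647 anti-cAMP antibody, 1 h at room temperature. A biotinylated-cAMP detection mix was added for another 1 h. Emission at 665 nm gave concentration-response curves and EC50; Emax is expressed as a percentage of the reference agonist maximum.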
# [4] = target: Cannabinoid receptor 1 (Rattus norvegicus, UniProt P20272); experiment: Agonist activity at rat recombinant CB1 receptor expressed in CHO-K1 cells assessed as inhibition of forskolin-stimulated intracellular cAMP level; type: functional, cell-based
# Chain of Cannabinoid receptor 1 (Rattus norvegicus, UniProt P20272) (P20272 whole entry): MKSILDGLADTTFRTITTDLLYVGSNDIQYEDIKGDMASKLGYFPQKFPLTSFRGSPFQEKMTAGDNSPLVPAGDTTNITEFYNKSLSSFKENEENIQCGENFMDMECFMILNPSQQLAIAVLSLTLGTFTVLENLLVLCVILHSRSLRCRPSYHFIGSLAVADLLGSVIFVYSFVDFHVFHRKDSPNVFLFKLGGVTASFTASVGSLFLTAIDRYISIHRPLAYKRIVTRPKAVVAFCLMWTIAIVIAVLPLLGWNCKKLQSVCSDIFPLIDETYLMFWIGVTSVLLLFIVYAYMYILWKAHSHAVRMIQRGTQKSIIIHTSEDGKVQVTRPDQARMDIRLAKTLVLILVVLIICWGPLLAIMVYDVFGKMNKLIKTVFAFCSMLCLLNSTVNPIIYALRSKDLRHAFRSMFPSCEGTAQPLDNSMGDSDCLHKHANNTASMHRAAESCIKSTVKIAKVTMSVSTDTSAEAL
# How it was run: as §2, with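 “h.” for “h. Emission at 665 nm gave concentration-response curves and EC50; Emax is expressed as a percentage of the reference agonist maximum.”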
# [5] = target: Cannabinoid receptor 1 (Rattus norvegicus) (UniProt P20272); experiment: Agonist activity at rat recombinant CB1 receptor expressed in CHO-K1 cells assessed as inhibition of forskolin-stimulated intracellular cAMP level relative to CP-55940; type: functional, cell-based; how it was run: as §2
# Chain of Cannabinoid receptor 1 (Rattus norvegicus) (P20272 whole entry): as above
# [6] = target: T1, Cannabinoid receptor 2; experiment: Agonist activity at human recombinant CB2 receptor expressed in CHO-K1 cells assessed as inhibition of forskolin-stimulated intracellular cAMP level; type: functional, cell-based
# How it was run: as §2, with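 “h.” for “h. Emission at 665 nm gave concentration-response curves and EC50; Emax is expressed as a percentage of the reference agonist maximum.”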
# [7] = target: T1, Cannabinoid receptor 2; experiment: Agonist activity at human recombinant CB2 receptor expressed in CHO-K1 cells assessed as inhibition of forskolin-stimulated intracellular cAMP level relative to CP-55940; type: functional, cell-based; how it was run: as §2
# [8] = target: T3, Cannabinoid receptor 1 (Homo sapiens, UniProt P21554); experiment: Agonist activity at human CB1 receptor expressed in Sf9 cells by GTP-europium binding assay; how it was run: as §1
# T3 sequence (P21554 whole entry): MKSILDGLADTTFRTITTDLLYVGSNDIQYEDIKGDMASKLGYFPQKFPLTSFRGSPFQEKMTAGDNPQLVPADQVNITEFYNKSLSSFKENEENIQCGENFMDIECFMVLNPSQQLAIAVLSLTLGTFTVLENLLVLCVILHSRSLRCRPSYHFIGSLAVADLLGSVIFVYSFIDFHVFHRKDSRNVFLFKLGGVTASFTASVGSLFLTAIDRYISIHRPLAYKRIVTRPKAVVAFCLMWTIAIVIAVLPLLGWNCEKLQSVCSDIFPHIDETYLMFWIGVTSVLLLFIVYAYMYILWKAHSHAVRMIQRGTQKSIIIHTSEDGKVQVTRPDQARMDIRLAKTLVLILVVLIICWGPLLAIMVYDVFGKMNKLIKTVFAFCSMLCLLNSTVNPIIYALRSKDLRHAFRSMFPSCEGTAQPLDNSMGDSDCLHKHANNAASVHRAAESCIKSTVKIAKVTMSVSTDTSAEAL
# [9] = target: T3, Cannabinoid receptor 1; experiment: Agonist activity at human recombinant CB1 receptor expressed in Sf9 cells by GTP-europium binding assay relative to CP-55940
# How it was run: as §1, with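 “µg/well). Incubation was 45 min at room temperature, then filtration and washing, with fluorescence read at 615 nm.” for “µg/well).”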
# [10] = target: T4, Cannabinoid receptor 2 (Rattus norvegicus) (UniProt Q9QZN9); experiment: Agonist activity at rat recombinant CB2 receptor expressed in CHO-K1 cells assessed as inhibition of forskolin-stimulated intracellular cAMP level relative to CP-55940; type: functional, cell-based; how it was run: as §2
# T4 sequence (whole entry): T2 sequence (Q9QZN9 whole entry)
# [11] = target: T3, Cannabinoid receptor 1; experiment: Agonist activity at human recombinant CB1 receptor expressed in CHO-K1 cells assessed as inhibition of forskolin-stimulated intracellular cAMP level relative to CP-55940; type: functional, cell-based; how it was run: as §2
# [12] = target: T3, Cannabinoid receptor 1; experiment: Agonist activity at human recombinant CB1 receptor expressed in CHO-K1 cells assessed as inhibition of forskolin-stimulated intracellular cAMP level; type: functional, cell-based
# How it was run: as §2, with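 “h.” for “h. Emission at 665 nm gave concentration-response curves and EC50; Emax is expressed as a percentage of the reference agonist maximum.”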
# T1 sequence (P34972 whole entry): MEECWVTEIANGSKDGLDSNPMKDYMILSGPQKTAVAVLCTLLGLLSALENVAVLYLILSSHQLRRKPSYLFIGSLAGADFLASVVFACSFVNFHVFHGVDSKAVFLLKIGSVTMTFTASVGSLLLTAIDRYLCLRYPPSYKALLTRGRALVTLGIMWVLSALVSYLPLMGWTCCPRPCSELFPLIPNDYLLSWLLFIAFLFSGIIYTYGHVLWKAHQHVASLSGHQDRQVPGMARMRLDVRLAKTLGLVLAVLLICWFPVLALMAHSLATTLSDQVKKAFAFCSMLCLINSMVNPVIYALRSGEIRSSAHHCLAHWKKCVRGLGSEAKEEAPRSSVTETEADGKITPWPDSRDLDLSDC
Structure (SMILES),EC50 [1] [nM],Emax [2] [%],EC50 [3] [nM],EC50 [4] [nM],Emax [5] [%],EC50 [6] [nM],Emax [7] [%],EC50 [8] [nM],Emax [9] [%],Emax [10] [%],Emax [11] [%],EC50 [12] [nM]
CCn1c2ccccc2c2cc(NC(=O)CCc3nc(-c4ccccc4)no3)ccc21,150,100,–,–,–,–,–,–,–,–,–,–
CCn1c2ccccc2c2cc(NC(=O)CCc3nc(-c4ccc(F)cc4C#N)no3)ccc21,0.85,120,0.13,240,84,0.33,110,709,39,130,12,> 1000
CCn1c2ccccc2c2cc(NC(=O)CCc3nc(-c4ccc(F)cc4Cl)no3)ccc21,1.8,98,0.4,330,79,0.6,100,1200,65,98,20,> 1000
CC(C)(C)c1cc(NC(=O)CCc2nc(-c3ccc(F)cc3Cl)no2)no1,0.2,120,0.4,170,110,0.7,96,1600,103,100,48,> 1000
CCCCCCC(C)(C)c1ccc([C@@H]2C[C@H](O)CC[C@H]2CCCO)c(O)c1 [CP-55940],–,–,0.34,–,–,–,–,–,–,–,–,–
Fc1ccc(-c2noc(CCCOc3cnc4ccc(Cl)cc4c3)n2)c(Cl)c1,7.2,110,5.1,83,98,3.6,99,1100,92,99,48,990
CCn1c2ccccc2c2cc(NC(=O)CCc3nc(-c4ccc(F)cc4C)no3)ccc21,0.089,120,0.27,280,81,0.47,100,1400,24,110,–,> 1000
O=C(CCc1nc(-c2ccc(F)cc2Cl)no1)Nc1ccc(C(F)(F)F)c(Cl)c1,62,120,79,> 1000,–,25,97,> 10000,–,100,–,> 1000
CC(C)(C)c1cc(NCCCc2nc(-c3ccc(F)cc3Cl)no2)no1,27,110,190,> 1000,–,130,90,670,33,82,–,> 1000
O=C(CCc1nc(-c2ccc(F)cc2Cl)no1)Nc1ccc(C(F)(F)F)nc1,97,120,73,> 1000,–,78,96,2800,17,95,–,> 1000
CCn1c2ccccc2c2cc(NC(=O)CCc3nc(-c4ccccc4C(C)C)no3)ccc21,670,88,–,–,–,–,–,> 10000,–,–,–,–
CCn1c2ccccc2c2cc(NC(=O)CCc3cc(-c4ccccc4F)no3)ccc21,270,64,–,–,–,–,–,> 10000,–,–,–,–
CC(C)c1ccc(NC(=O)CCc2nc(-c3ccc(F)cc3Cl)no2)cc1,10,130,–,–,–,–,–,2000,23,–,–,–
CCn1c2ccccc2c2cc(NC(=O)CCc3noc(-c4ccccc4F)n3)ccc21,190,76,–,–,–,–,–,> 10000,–,–,–,–
